Assay [1] deals with Histamine H2 receptor (Cavia porcellus, UniProt P47747). Nature of the assay: In vitro antihistamine activity by activation of 4-methylhistamine mediated by Histamine H2 receptor. The assay is classed as functional.
Assay [2] deals with Adrenergic receptor alpha. Nature of the assay: In vitro binding affinity towards alpha-adreno ceptor of rat forebrain using [3H]prazosin. Put shortly: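 Rat forebrain membranes, [3H]prazosin binding by the Greengrass and Bremner procedure, with ascorbic acid omitted from the incubation medium. Drugs are tested in triplicate over a wide concentration range in a single experiment.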

Assay [3] deals with Rattus norvegicus. The assay can be described thus: In vivo determination of MHPG-SO4 level in rat whole brain at a dose 10 mg/kg intraperitoneal administration. The assay is classed as functional. Put shortly: (§1)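 Rats, five per experiment, receive test agent ip as a corn starch suspension and are sacrificed 2 h later. Whole-brain MHPG-SO4 (μg/g) is measured by the Meek and Neff procedure and expressed as a percentage of control, ± SE.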

For assay [4], the species on record is Mus musculus. The assay can be described thus: Antidepressant potential (duration) by using the behavioral despair model. The assay is classed as functional.
The subject of assay [5] is Rattus norvegicus. The assay can be described thus: In vivo determination of MHPG-SO4 level in rat whole brain at a dose 20 mg/kg ip administration (5 rats). In kind it is functional. The settings on record: route intraperitoneal. In outline:
as §1

Assay [6] concerns Rattus norvegicus. The assay can be described thus: In vivo determination of MHPG-SO4 level in rat whole brain at a dose 0 mg/kg intraperitoneal administration. In kind it is functional. In outline: as §1
The target in assay [7] is serotonin (5-HT) receptor (Bos taurus).
Assay [8] deals with T1, Cerebral cortex alpha adrenergic receptor (Bos taurus, UniProt Q28838+P18130).
T1 sequence (Q28838 whole entry): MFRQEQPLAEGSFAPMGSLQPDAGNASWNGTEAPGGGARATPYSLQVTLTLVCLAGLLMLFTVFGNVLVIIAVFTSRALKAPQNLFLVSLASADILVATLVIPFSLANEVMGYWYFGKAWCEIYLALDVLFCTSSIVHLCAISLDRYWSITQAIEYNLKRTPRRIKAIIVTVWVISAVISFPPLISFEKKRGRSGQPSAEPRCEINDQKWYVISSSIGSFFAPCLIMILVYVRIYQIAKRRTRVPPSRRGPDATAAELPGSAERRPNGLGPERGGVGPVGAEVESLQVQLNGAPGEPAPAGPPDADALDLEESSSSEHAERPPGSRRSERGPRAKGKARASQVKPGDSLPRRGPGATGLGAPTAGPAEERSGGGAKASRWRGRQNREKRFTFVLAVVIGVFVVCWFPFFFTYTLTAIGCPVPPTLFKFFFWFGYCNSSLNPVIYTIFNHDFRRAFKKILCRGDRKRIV
T1 sequence (P18130 whole entry): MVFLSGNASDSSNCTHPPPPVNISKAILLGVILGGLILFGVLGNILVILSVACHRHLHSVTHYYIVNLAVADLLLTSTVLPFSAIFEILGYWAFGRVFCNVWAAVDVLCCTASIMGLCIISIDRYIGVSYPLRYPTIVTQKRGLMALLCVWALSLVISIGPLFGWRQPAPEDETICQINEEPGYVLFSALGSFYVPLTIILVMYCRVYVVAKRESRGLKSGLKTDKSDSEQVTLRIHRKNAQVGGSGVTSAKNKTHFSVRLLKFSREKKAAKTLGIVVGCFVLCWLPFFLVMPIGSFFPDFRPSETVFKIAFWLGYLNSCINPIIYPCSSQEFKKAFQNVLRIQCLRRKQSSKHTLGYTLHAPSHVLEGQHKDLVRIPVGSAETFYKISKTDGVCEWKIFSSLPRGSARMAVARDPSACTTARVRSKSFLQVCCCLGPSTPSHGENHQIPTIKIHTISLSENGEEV
Nature of the assay: In vitro binding affinity towards alpha-adrenoceptor of calf cortex membrane Site B using [3H]-clonidine.

For assay [9], the system named is Rattus norvegicus. The assay can be described thus: In vivo determination of MHPG-SO4 level in rat whole brain at a dose 10 mg/kg ip administration (5 rats). The assay is classed as functional. The conditions noted are these: route intraperitoneal. Put shortly:
as §1

Assay [10] has as its system Rattus norvegicus. The assay can be described thus: In vivo determination of MHPG-SO4 level in rat whole brain at a dose 3 0 mg/kg ip administration. In kind it is functional. The conditions noted are these: route intraperitoneal. Put shortly: as §1
Assay [11] relates to Mus musculus. Nature of the assay: In vivo Antagonism (ip) of 0.1 mg/kg clonidine-induced analgesia (po) determined in phenylquinone-induced writhing assay at a dose of 30 mg/kg dose; the ratio is 4/10. The assay is classed as functional, organism-based. Put shortly: (§2)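 Male mice (18–22 g) receive the test substance ip, then clonidine 0.1 mg/kg po 30 min later. Phenylquinone is given ip 20 min after clonidine. Mice writhing 5–15 min after phenylquinone count as reactors. The result is the number of mice, out of n = 10 per experiment, in which clonidine analgesia is reversed.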

The target in assay [12] is T1, Cerebral cortex alpha adrenergic receptor. Nature of the assay: In vitro binding affinity towards alpha-adrenoceptor of calf cortex membrane Site A using [3H]clonidine.
Assay [13] concerns Mus musculus. Nature of the assay: In vivo central presynaptic alpha-blockade using [3H]rauwolscine in mice (injected iv 20 min later and the mice were sacrificed at 35 min). The assay is classed as functional. The settings on record: read-out: ID50 (the source's name). Put shortly: (§3)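 Mice get test drug or vehicle ip at zero time, then [3H]rauwolscine iv 20 min later, and are sacrificed at 35 min. Displacement is measured in mouse forebrain. […] ID50 and 95% confidence limits follow the Granat method.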

Assay [14] concerns Rattus norvegicus. The assay can be described thus: In vivo determination of MHPG-SO4 level in rat whole brain at a dose 30 mg/kg ip administration (5 rats). In kind it is functional. The settings on record: route intraperitoneal. Put shortly: (§4)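 Rats were given the test agent or vehicle ip as a suspension in corn starch. They were killed 2 h later, and MHPG-SO₄ was measured in whole brain in μg/g ± SE and as % of vehicle control. Five rats were used per experiment.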

The nature of assay [15]: (§5) In vitro antihistamine activity, by activation of guinea pig cerebral cortex adenylate cyclase by histamine mediated by both H1 and H2 receptors. The assay is classed as functional, tissue-based, Cavia porcellus. Put shortly:
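Adenylate cyclase preparation from guinea pig cerebral cortex, activated by histamine (acting via H1 + H2 receptors). Percent inhibition is measured in triplicate over a wide concentration range, and IC50 is calculated from those data. Psychoyos procedure.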

Assay [16] deals with Rattus norvegicus. The assay can be described thus: In vivo determination of MHPG-SO4 level in rat whole brain at a dose 20 mg/kg intraperitoneal administration. The assay is classed as functional. Put shortly: as §1
For assay [17], the system named is Rattus norvegicus. Nature of the assay: In vivo determination of MHPG-SO4 level in rat whole brain at a dose 0 mg/kg ip administration. The assay is classed as functional. The settings on record: route intraperitoneal. In outline: as §4
Assay [18] is described as follows: as §5.
The subject of assay [19] is Rattus norvegicus. The assay can be described thus: In vivo determination of MHPG-SO4 level in rat whole brain at a dose 30 mg/kg ip administration. In kind it is functional. The settings on record: route intraperitoneal. In outline:
as §4

For assay [20], the system named is Mus musculus. Nature of the assay: In vivo central presynaptic alpha-blockade using [3H]rauwolscine (injected iv 20 min later and the mice were sacrificed at 35 min). The conditions noted are these: read-out: ID50.
In assay [21] the test system is Mus musculus. The assay can be described thus: Central presynaptic alpha-blockade using [3H]rauwolscine (injected iv 20 min later and the mice were sacrificed at 35 min) (in vivo);value ranges between (1.2-5.9). The conditions noted are these: read-out: ID50 (the source's name). The assay is classed as functional. Put shortly:
as §3

The subject of assay [22] is Mus musculus. Nature of the assay: In vivo Antagonism (ip) of 0.1 mg/kg clonidine-induced analgesia (po) determined in phenylquinone-induced writhing assay at 10 mg/kg dose; the ratio being 4/10. In kind it is functional, organism-based. Put shortly:
as §2
(In writhing tests, fewer writhes than in controls are read as antinociception.)

Assay [23] deals with serotonin (5-HT) receptor (Bos taurus). The assay can be described thus: In vitro binding affinity of serotonin receptor by interacting with high affinity, [3H]serotonin from calf caudate nucleus.

Calls of active or inactive are those of the source.

Chain of Histamine H2 receptor (P47747 whole entry): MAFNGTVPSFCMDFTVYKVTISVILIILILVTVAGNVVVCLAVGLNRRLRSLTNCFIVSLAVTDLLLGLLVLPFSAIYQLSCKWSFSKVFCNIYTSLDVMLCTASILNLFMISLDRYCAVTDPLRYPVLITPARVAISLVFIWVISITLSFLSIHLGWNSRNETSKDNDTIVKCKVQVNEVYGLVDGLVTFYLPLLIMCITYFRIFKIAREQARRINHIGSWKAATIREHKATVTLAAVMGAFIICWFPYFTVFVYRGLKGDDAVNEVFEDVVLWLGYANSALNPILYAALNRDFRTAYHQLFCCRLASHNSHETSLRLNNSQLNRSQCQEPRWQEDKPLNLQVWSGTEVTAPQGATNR

By IC50 is commonly meant the midpoint of a concentration-inhibition curve. High values mean weaker potency in that assay, low ones greater potency in that assay. In the case of `CN1CCN2c3ccccc3Cc3ccsc3C2C1` (stereo unspecified), the IC50 was 19000 nM in assay [1]; 1400 nM in assay [2]; 500 nM in [7]; 3 nM in assay [8]; 3 nM in [12]; 280 nM in assay [15]. The MHPG_SO4 in [3] came out at 0.15 µg/g; in assay [6], 0.11 µg/g. This molecule showed a Duration in assay [4] of 185 s. Also, the Control in assay [5] was 191%; in [9] it was 136%; in assay [14], 245%. The MHPG SO4 in assay [10] was determined as 0.27 µg/g; in assay [16] it was 0.21 µg/g. Also, the Antagonism result in [11] was “Partially active”. The ED50 in assay [13] was determined as 3.3 mg/kg.

Molecule `CN1CCN2c3ccccc3Cc3ccccc3C2C1.Cl` (stereo unspecified) [MIANSERIN HYDROCHLORIDE] registered an MHPG_SO4 in assay [17] of 0.11 µg/g. The IC50 turned out to be 190 nM in assay [18] and 3800 nM in [1]. The Duration in [4] turned out to be 186 s. The molecule further gave an MHPG SO4 in assay [19] of 0.19 µg/g. Also, in [20], the ED50 stood at 3.7 mg/kg. Further, in assay [14], the Control stood at 180%.

`CN1CCN2c3ccccc3Cc3sccc3C2C1` (stereo unspecified): the IC50 in [1] was determined as 7200 nM; in assay [2] it was 300 nM; in assay [23], 100 nM; in assay [8], 3 nM; in assay [12] it was 2 nM; in assay [15] it was 90 nM. For the same molecule, the ED50 in assay [21] came to 2.7 mg/kg. Further, the Antagonism result in [22] is “Partially active”.

The record behind these values is ChEMBL document CHEMBL1122264, “Synthesis and biological properties of thiophene ring analogues of mianserin” (J Med Chem, 1983).
